# Screening data: PubChem, several laboratories
# Compounds with a hit are over-represented: about 3% of the library has one in this group of screens.
# beta cell repl: inducers of beta-cell replication in MIN6 cells; MIN6 cells proliferation, ATPlite luminescence, 48 h; cells starved in 0.2% serum; 100% = growth in 10% serum; proliferation, % at 10 µM; 330,000 tested, 0.29% active;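 active means compounds whose signal lies at least 3.5 SD above the mean of all wells on their plate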;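 further: 0% = DMSO-treated cells in low-serum medium and 100% = 10% serum control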
# UBC13 polyUb: human UBC13 polyubiquitination inhibition. P61088. inhibition, % at 20 µM. 330,000 tested, 0.47% active. UBC13 polyubiquitin chain formation, TR-FRET. AID 485273; in the data active means inhibition above about 45%, passing the limit was not always enough
# Target sequence (P61088 whole entry, looked up): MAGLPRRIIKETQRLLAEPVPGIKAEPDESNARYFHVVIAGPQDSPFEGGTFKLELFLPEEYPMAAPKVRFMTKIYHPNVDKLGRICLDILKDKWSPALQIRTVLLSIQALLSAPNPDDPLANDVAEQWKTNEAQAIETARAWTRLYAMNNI
# hiPSC survival: hiPSC single-cell survival enhancement | ATPlite luminescence; 100% = ROCK inhibitor wells, 0% = DMSO | survival enhancement, % at 20 µM | 360,000 tested, 0.044% active | AID 602274; in the data active means survival enhancement above about 18%;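 further: cells exposed to compounds for 16 hours before the ATP read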
# MPTP block: permeability transition pore inhibition | 360,000 tested, 1.4% active | AID 602449 | isolated mouse mitochondria, Ca2+ swelling absorbance, 30 min | inhibition, % at 10 µM;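 active means inhibition of 50% or more, scaled per plate between neutral and stimulator controls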;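 further: 0% = DMSO wells given calcium and 100% = 1 mM EGTA wells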
# Apaf1 inhib: inhibitors of human Apaf-1 apoptosome; O14727; reconstituted apoptosome caspase-3 activity, DEVD-Rh110 fluorescence; inhibition, % at 20 µM; 330,000 tested, 0.71% active; AID 489030; active means inhibition of at least 40% at 20 µM;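 further: plate controls were DMSO wells for no effect and DEVD-CHO caspase inhibitor wells for full effect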
#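 System: reconstituted apoptosome with Apaf-1, cytochrome c, caspase-9, procaspase-3, dATP; Signal: Rh110 fluorescence intensity; Schedule: 30 min compound preincubation, 50 min activation, room temperature; Reagent: cytochrome c trigger plus (Z-DEVD)2-Rh110 caspase-3 substrate.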
# Granule exo inh: blocks lytic granule exocytosis; TALL-104 LAMP-1 surface exposure, flow cytometry; cells stimulated with thapsigargin and PMA; 360,000 tested, 0.66% active; inhibition, % at 10 µM;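 active means inhibition above about 55%, limit read from the data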
# Casp3 counter: inhibits human caspase-3 in UBC13 counter-screen. shares compounds with UBC13 polyUb. Recombinant caspase-3, Caspase-Glo 3/7 luminescence, 60 min. inhibition, % at 20 µM. 1,400 tested, 4% active. AID 488856;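 active means mean inhibition across replicates above about 26%, limit read from the data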;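 further: plate controls were DMSO with caspase-3 for no effect and DMSO wells lacking enzyme for full effect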
# Target sequence (P42574 whole entry, looked up): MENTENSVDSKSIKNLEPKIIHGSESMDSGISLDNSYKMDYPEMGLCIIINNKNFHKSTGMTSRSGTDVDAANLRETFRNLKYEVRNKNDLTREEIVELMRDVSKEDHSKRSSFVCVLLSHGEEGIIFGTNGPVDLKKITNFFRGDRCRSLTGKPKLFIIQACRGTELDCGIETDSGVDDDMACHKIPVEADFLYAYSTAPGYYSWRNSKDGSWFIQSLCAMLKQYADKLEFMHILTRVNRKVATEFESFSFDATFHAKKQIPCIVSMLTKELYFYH
# UBC13 conf: human UBC13 polyubiquitin inhibition, confirmed; shares compounds with UBC13 polyUb; AID 488859; 1,400 tested, 68% active; UBC13 polyubiquitination, TR-FRET, biochemical; inhibition, % at 10 µM; in the data active means inhibition above about 45%
# An asterisk follows results filed as active; ? = inconclusive; . = no result given.
SMILES,beta cell repl,UBC13 polyUb,hiPSC survival,MPTP block,Apaf1 inhib,Granule exo inh,Casp3 counter,UBC13 conf
Oc1ccc(/C=N/Nc2cc(N3CCOCC3)nc(N3CCOCC3)n2)cc1,-4,-28,-4,1,11,5,.,.
CC(C)c1ccc2c(c1)CCC1C(C)(CN)CCCC21C (configuration not stated),.,.,-1,5,.,5,.,.
COC(=O)C1=C(C)N(CCCC(=O)O)C(=O)NC1c1ccc(Cl)cc1 (configuration not stated),-4,-2,0,0,0,17,.,.
Cc1ccn2c(NC3CCCCC3)c(-c3ccc(SC4CCCCC4)cc3)nc2c1,.,.,-3,6,.,-1,.,.
Nc1ccc2c(c1)C(=O)c1ccccc1-2,3,-102,0,3,-2,-2,.,.
CCCCn1c(/C=C/c2ccco2)nc2ccccc21,-6,-2,3,-2,24,-1,.,.
CC(C)(C)NC(=O)C(c1ccc(C(F)(F)F)cc1)n1c(=O)c(-c2ccco2)nc2ccccc21 (configuration not stated),.,.,.,2,.,2,.,.
CC(C)COC(=O)N1CCCCC1c1cc(C(=O)NCc2ccccc2)no1 (configuration not stated),.,.,0,2,.,2,.,.
COc1ccc(N2CCN(c3ncnc4c3cnn4-c3ccc(C)cc3C)CC2)cc1,0,8,0,10,7,-3,.,.
CC(=O)O[C@H]1[C@@H](O)[C@H](O)[C@H](Oc2c(O)c(C)c3c4c2[C@@H](C)CC[C@@H]4[C@@H](C)C[C@H]3C=C(C)C)O[C@H]1C,-6,52*,2,2,22,22,-2,32
O=C(NN1C(=O)c2ccc3c4c(ccc(c24)C1=O)CC3)c1ccc(Br)cc1,0,57*,1,0,21,0,-2,63*
C[C@@H]1O[C@@H](Oc2c(-c3cc(O)c(O)c(O)c3)oc3cc(O)cc(O)c3c2=O)[C@H](O)[C@H](O)[C@H]1O,-7,50*,0,-1,-3,-8,-5,17
Cc1ccc(Cn2cc(C(=O)c3ccc(F)cc3)c(=O)c3cc4c(cc32)OCCO4)cc1,-4,45*,7,-2,23,-3,-1,?
Cn1nc(N)c2c(-c3ccc(Cl)cc3)c(C#N)c(N)nc21,2,72*,-2,-2,3,5,1,73*
CCCCN(C(=O)c1ccco1)c1nnc(-c2cc(OC)c(OC)c(OC)c2)s1,5,50*,-1,3,3,-1,2,38
COc1ccccc1-c1sc2cc3c(cc2c1C#Cc1cncn1C)OCO3,-6,45*,1,0,31,21,0,38
CCNC(=O)c1ccccc1NC(=O)c1cccc(S(=O)(=O)N2CCC(C)CC2)c1,-1,67*,-3,0,5,6,-2,75*
Cc1cccc(C(=O)Oc2ccc(/C=N/NC(=O)Cc3ccc([N+](=O)[O-])cc3)cc2)c1,-2,86*,-1,-2,-1,0,0,61*
COc1cc(F)ccc1-c1csc(C(O)c2ccccc2)n1 (configuration not stated),.,.,0,2,.,-1,.,.
COc1ccc(OCC(=O)NNC(=S)NC(=O)C2CC2)cc1,0,79*,0,1,13,1,-2,101*
NC(=O)c1c(NC(=O)CN2CCOCC2)sc2c1CCC2,-1,0,-2,1,2,6,.,.
Cc1cccn2c(=O)c(C=O)c(N3CC(C)OC(C)C3)nc12 (configuration not stated),1,7,6,-2,-9,33,.,.
CNC[C@H](Cc1ccccc1)NC[C@@H](Cc1cccc2ccccc12)NCCc1ccc(C)cc1,-8,96*,-2,10,48*,27,-3,90*
C=CCOC(=O)C1=C(C)NC(SCC(=O)N(CC)CC)=C(C#N)C1c1ccco1 (configuration not stated),-3,-13,5,-1,17,3,.,.
NC(=O)c1nsc(C(=O)N(c2cccc(F)c2)C(C(=O)NCC2CCCO2)c2c[nH]c3ccccc23)c1N (configuration not stated),2,79*,3,2,16,19,0,87*
SMILES,beta cell repl,UBC13 polyUb,hiPSC survival,MPTP block,Apaf1 inhib,Granule exo inh,Casp3 counter,UBC13 conf
Cc1ccc(C(=O)OCC(=O)N2CCC(C)CC2)cc1S(=O)(=O)N1CCOCC1,.,.,-1,-1,.,-6,.,.
CNC(=O)c1c(NC(=O)c2cccc(N3C(=O)CCC3=O)c2)sc2c1CCC2,1,50*,0,2,-19,-1,0,11
NC(=O)C(CCc1nc2ccccc2[nH]1)NS(=O)(=O)c1ccccc1 (configuration not stated),.,.,3,0,.,-1,.,.
COc1ccc(C(C)(C)C)cc1NC(=O)C1=CC=CN2CCS(=O)(=O)N=C12,-2,50*,0,-2,5,-6,2,9
COc1cccc2oc3ccc(C#CC4(N)CCCCC4)cc3c(=O)c12,-9,53*,-6,1,22,-6,80*,40
O=C(O)c1ccccc1O,-3,3,-2,4,-7,1,.,.
COc1ccc(/C=N/NC(=O)Cc2csc(Nc3cccc(C(F)(F)F)c3)n2)c(OC)c1,-2,78*,0,-11,16,-1,-2,69*
CCOC(=O)c1c(C)n(-c2ccc(C)cc2)c2ccc(OCC(O)CNCC3CCCO3)cc12 (configuration not stated),-6,56*,-2,22,21,12,0,77*
O=C(c1ccc(S(=O)(=O)N2CCCC2)cc1)N1CCC(CN2C(=O)c3cccc4cccc(c34)C2=O)CC1,-5,91*,0,0,9,-1,0,95*
O=C(CC12CC3CC(CC(C3)C1)C2)Nc1c(F)cccc1F,2,6,-1,0,2,9,.,.
N#C[C@H]1C(O)C(O)c2ccccc2N1C(=O)c1ccccc1 (some centres not stated),-2,58*,-1,0,-1,-8,3,9
COc1ccc2cc(C(C)C(=O)N3CCC(C(N)=O)CC3)ccc2c1 (configuration not stated),-2,2,0,1,11,-9,.,.
COc1ccc(NC(=O)C(CC(=O)O)Cc2ccccc2)cc1 (configuration not stated),-2,-3,-2,0,-15,-2,.,.
Cc1nc(NCc2ccco2)c2cn[nH]c2n1,.,.,-2,0,.,1,.,.
Cc1ccsc1C1Nc2ccccc2-c2nc3ccccc3n21 (configuration not stated),0,33,2,0,17,-4,.,.
C#CCNC(=O)C[C@@H]1C[C@@]2(C(=O)OC)CCCCC=C2N(Cc2ccc3c(c2)OCO3)C1=O,.,.,.,-2,.,-4,.,.
